A selection: hits, their analogues and other compounds. The true share with any hit is near 2.9%.
OX1R antag-1 – antagonists of human orexin 1 receptor | 330,000 compounds, 0.43% hits | AID 434989 | CHO/OX1R cells, Fluo-8 calcium fluorescence, orexin A | O43613 | inhibition, % at 5 µM;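 active = inhibition above its plate's threshold, mean inhibition of all tested compounds on the plate plus 3 SD, cut at about 37% in these data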;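 also: 0% = orexin A challenge wells and 100% = SB-334867-A antagonist wells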
Target sequence (O43613 whole entry, looked up): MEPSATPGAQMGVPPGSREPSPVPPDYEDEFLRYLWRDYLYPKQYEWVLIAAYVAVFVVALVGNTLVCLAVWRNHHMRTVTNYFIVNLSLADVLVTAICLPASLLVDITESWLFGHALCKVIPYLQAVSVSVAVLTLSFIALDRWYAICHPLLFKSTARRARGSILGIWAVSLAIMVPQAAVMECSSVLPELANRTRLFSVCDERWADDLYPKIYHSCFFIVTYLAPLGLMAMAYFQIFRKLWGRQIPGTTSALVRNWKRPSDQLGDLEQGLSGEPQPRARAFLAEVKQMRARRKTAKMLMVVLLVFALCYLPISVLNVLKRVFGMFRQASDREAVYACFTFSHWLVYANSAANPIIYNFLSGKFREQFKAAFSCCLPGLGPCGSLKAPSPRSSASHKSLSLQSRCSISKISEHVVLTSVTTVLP
CHO-K1 Ca PAM – nonselective activator or artifact in parental CHO-K1 calcium assay | ATP EC20, Fluo-8 calcium fluorescence; 0% at ATP EC20, 100% at ATP max | activation, % at 3 µM | 360,000 compounds, 0.02% hits | AID 602247;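 active = activation above the run cutoff, the mean activation of all test compounds plus 3 SD, cut at about 40% in these data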;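 also: peak over basal fluorescence ratio in a 140 s read after ATP addition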
CHO parental Ca – counter-screen: ATP calcium response change in parental CHO cells; parental CHO-K1, ATP-induced calcium, Fluo-8 fluorescence; inhibition, % at 5.6 µM; 330,000 compounds, 0.63% hits;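 active = inhibition above that plate's mean sample inhibition plus 3 SD, cut at about 26% in these data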;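 also: 0% = ATP-challenged DMSO wells and 100% = DMSO wells without ATP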
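test system = CHO parental line | reagent = ATP stimulus | measured by = intracellular calcium via Fluo-8 no-wash fluorescent dye | control set = ATP and no-ATP DMSO wells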
CHO-K1 Ca ag – counter-screen for M1 agonists: effect in parental CHO-K1 cells; Fluo-8 calcium fluorescence; scaled to maximal ATP response, vehicle zero; 360,000 compounds, 0.48% hits; activation, % at 3 µM; in the data active = activation above about 15%;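 also: untransfected CHO-K1 host cells lacking M1 receptor as counterscreen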
CHO-K1 Ca antag – M1 antagonist counterscreen hit in parental CHO-K1 cells. ATP-induced calcium, Fluo-8 fluorescence. inhibition, % at 3 µM. 360,000 compounds, 0.6% hits. AID 602250;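 active = inhibition above a per-plate cutoff, the plate's mean sample inhibition plus 3 SD, cut at about 24% in these data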;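 also: 0% = DMSO plus EC80 ATP and 100% = DMSO alone without ATP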
OX1R antag-2 – blocks the human orexin 1 receptor; O43613; OX1R-expressing cells, FRET antagonist read-out; inhibition, % at 6.6 µM; 330,000 compounds, 1.8% hits; in the data active = inhibition mostly above about 38%, no sharp cut-off; inactive = mostly below about 40%;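 also: 0% = agonist challenge alone and 100% = reference antagonist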
OX1R Fluo8 conf – confirmation of human orexin 1 receptor antagonists | 1,100 compounds, 38% hits | inhibition, % at 5 µM | AID 492963 | CHO/OX1R cells, orexin A calcium Fluo-8 fluorescence | shares compounds with OX1R antag-1; in the data active = inhibition above about 29%;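 also: 0% = agonist challenge alone and 100% = reference antagonist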
CHO Ca triplic – counter-screen for OX1R antagonists: effect in parental CHO cells; shares compounds with OX1R antag-1; parental CHO-K1, ATP-induced calcium, Fluo-8 fluorescence; inhibition, % at 5.6 µM; 1,100 compounds, 9.3% hits;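 active = inhibition above a per-plate limit, the mean inhibition of that plate's test compounds plus 3 SD, cut at about 25% in these data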;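 also: 0% = ATP challenge with DMSO and 100% = DMSO without ATP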
OX1R HTRF confirm – OX1R (human) antagonism, HTRF confirmed. shares compounds with OX1R antag-2. 1,800 compounds, 49% hits. OX1R-expressing cells, HTRF antagonist assay. inhibition, % at 6.6 µM; in the data active = inhibition above about 55%;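 also: CHO cells expressing OX1R stimulated with orexin A at about EC80; 0% = agonist challenge alone and 100% = reference antagonist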
CHO-K1 HTRF cnt – counter-screen for OX1R antagonists: effect in parental CHO-K1 cells; inhibition, % at 6.6 µM; shares compounds with OX1R antag-2; 1,800 compounds, 48% hits; HTRF counterscreen; AID 493232; in the data active = inhibition above about 17%;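 also: 0% = agonist challenge with vehicle and 100% = vehicle alone without agonist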
* marks the source's active call; other numbers are inactive results; · = no result shown; + = active, no number.

SMILES	OX1R antag-1	CHO-K1 Ca PAM	CHO parental Ca	CHO-K1 Ca ag	CHO-K1 Ca antag	OX1R antag-2	OX1R HTRF confirm	CHO-K1 HTRF cnt	others
O=c1[nH]c(O)c(N=Nc2cc([N+](=O)[O-])ccc2O)c(=O)[nH]1	-4.7	1.2	3.9	2.8	-7.2	+	71.2*	93.2*
COC(=O)C1=C(c2ccccc2OCc2ccccc2)C[C@@H]2CC[C@H]1N2C(=O)NCCOc1ccccc1Cl	61.6*	20.3	-10.9	1.0	-24.4	52.6*	70.1*	-1.8	OX1R Fluo8 conf=33.0*;CHO Ca triplic=-10.0
Cn1c(O)c(C(=NCCc2c[nH]c3ccccc23)c2ccccc2)c(=O)n(C)c1=O	1.7	4.0	-2.0	0.8	-9.5	0.1	·	·
O=[N+]([O-])c1ccc(N(CCO)CCO)c2c1no[n+]2[O-]	·	11.8	·	3.4	0.2	·	·	·
Oc1ccc(C2NCc3ccccc3-n3cccc32)cc1Cl (centres undefined)	-0.1	17.9	2.8	5.7	-1.2	22.8	·	·	OX1R Fluo8 conf=0.2;CHO Ca triplic=-9.6
O=C(NC1CN2CCC1CC2)c1cc(Cl)c([N+](=O)[O-])c2nc[nH]c12 (centres undefined)	0.6	2.4	-12.8	-0.2	0.0	130.2*	48.5	82.9*
COC(=O)CC1=C(C(=O)OC)C2(C(=O)Nc3c(C)cccc32)C(C#N)=C(N)O1 (centres undefined)	-0.4	9.5	6.7	0.0	-4.9	12.9	·	·
Cn1c(=O)c2nncnc2n(C)c1=O	-11.8	-9.5	-3.7	-0.3	4.6	124.9*	44.9	74.8*
N#CC(C#N)=NNc1ccc(S(N)(=O)=O)cc1	-4.0	9.1	-4.3	-0.3	-7.2	84.1*	19.1	-1.0
CC(C)CCN1CCN(Cc2c(F)cccc2Cl)CC1CCO (centres undefined)	-20.1	18.1	-16.0	0.2	-4.4	8.0	·	·
C=CCn1c(O)c(C(C)=NC(C)c2ccccc2)c(=O)[nH]c1=O (centres undefined)	-21.1	-9.6	-16.4	1.6	5.4	8.3	·	·
O=[N+]([O-])c1ccc(N2CCOCC2)c2ccncc12	-17.0	-4.3	-12.4	0.4	-9.5	106.6*	47.0	65.1*
Cc1cc(=O)oc2cc(OCC(=O)N3CCN(Cc4ccc5c(c4)OCO5)CC3)ccc12	-19.3	4.1	-8.9	0.6	-8.8	6.3	·	·
CN1C(=O)C(Cc2ccc3c(c2)OCO3)C(=O)N(C)C1=O	1.2	·	-6.8	·	·	6.2	·	·
CCC(=NCc1cc(OC)cc(OC)c1)c1c(O)[nH]c(=O)[nH]c1=O	-22.7	24.7	-30.5	1.5	-16.8	13.5	·	·
O=C1NC(=S)NC(=O)C1=Cc1ccc(OCC(=O)N2CCCC2)cc1	-0.6	9.8	-1.6	0.3	5.1	7.2	·	·
COc1cccc(OP(=O)(Nc2ccccc2)Oc2cccc(OC)c2)c1	45.0*	-0.8	-3.8	6.6	0.4	59.6*	47.3	0.0	OX1R Fluo8 conf=29.0*;CHO Ca triplic=0.4
O=[N+]([O-])c1ccc(N2CCCC2)c(F)c1Br	-7.8	11.6	5.3	8.2	7.4	25.6	·	·
CCCCCCn1c(=O)c(C(=O)Nc2ncccc2C)c(O)c2ccccc21	30.5	10.7	20.0	0.2	-0.6	12.8	·	·	OX1R Fluo8 conf=-0.3;CHO Ca triplic=6.2
CC(=O)Nc1ccccc1C(=O)OCC(=O)c1ccc2ccccc2c1	44.1*	14.3	17.2	5.1	9.2	27.2	·	·	OX1R Fluo8 conf=32.4*;CHO Ca triplic=7.1
CNc1ccc2nc3ccccc3[n+](C)c2c1	-8.3	-6.6	6.1	0.6	-8.7	94.2*	65.8*	145.0*
O=P1(Nc2ccc(F)cc2)COc2ccccc2OC1	4.4	8.0	-8.4	0.5	-5.3	12.1	·	·
CC(=O)Nc1ccccc1C(=O)OCc1ccc(C(=O)c2ccccc2)cc1	23.6	-6.3	13.2	9.1	-2.9	19.8	·	·

Assay outcomes from PubChem BioAssay.
